The results in this text go back to ChEMBL document CHEMBL1240409, “Design, synthesis and evaluation of (E)-alpha-benzylthio chalcones as novel inhibitors of BCR-ABL kinase” (Bioorg Med Chem, 2010).

The subject of assay [1] is K562. Put plainly: Growth inhibition of human K562 cells expressing p210Bcr/Abl after 96 hrs by trypan blue exclusion assay. Type of assay: functional, cell-based. Conditions: K562, 96 h. The procedure, abridged: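 K562 cells were kept in RPMI with 10% FBS and penicillin–streptomycin at 37 °C under 5% CO2. Cells were seeded at 1 × 10^5 cells/mL with a range of compound concentrations, using DMSO as the negative control. After 96 h, viability was counted by Trypan blue exclusion and expressed as percent of DMSO control to derive GI50.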

Assay [2] concerns DU-145. Nature of the assay: Growth inhibition of human DU145 cells after 96 hrs by trypan blue exclusion assay. Type of assay: functional. Conditions: DU-145, 96 h.

As for `COc1cc(OC)c(C=C(C(=O)c2ccc(Cl)cc2)[S+]([O-])Cc2ccccc2Cl)c(OC)c1` (centres undefined), the GI50 in assay [1] was 50 µM; in assay [2] it was 10 µM.
On the same counts, the results for `O=C(/C(=C\c1c(O)cc(O)cc1O)Sc1ccc(Br)cc1)c1ccc(Cl)cc1` are 50 µM and 50 µM.
Take `Cc1ccsc1/C=C(/SCc1ccc(F)cc1)C(=O)c1ccc(Cl)cc1`: the concentration for 50% growth inhibition (GI50) in assay [1] and in assay [2] was 50 µM each time.
With `COc1cc(/C=C(\C(=O)c2ccc(Cl)cc2)S(=O)(=O)Cc2ccccc2Cl)cc(OC)c1`, the 50% growth inhibitory concentration (GI50) in assay [1] was 50 µM; in assay [2] it was over 100 µM.
Taken in the same sequence, the figures for `O=C(/C(=C\c1ccc(OC(F)(F)F)cc1)Sc1ccc(Br)cc1)c1ccc(Br)cc1` were 1 µM and 10 µM.
Consider `CN(C)c1ccc(/C=C(/Sc2ccccc2Br)C(=O)c2ccc(Br)cc2)cc1`, for which the GI50 in assay [1] and in assay [2] was over 100 µM in each case.
For the compound `Cc1ccc(CS/C(=C/c2c(O)cc(O)cc2O)C(=O)c2ccc(Cl)cc2)cc1`, the concentration for 50% growth inhibition (GI50) in assay [1] and in assay [2] was 50 µM in each case.
In the case of `CN(C)c1ccc(/C=C(/SCc2ccc(Cl)cc2)C(=O)c2ccc(C(=O)O)cc2)cc1`, the GI50 in assay [1] and in assay [2] was 1 µM each time.
Turning to `CSc1ccc(/C=C(/SCc2ccc(C)cc2)C(=O)c2ccc(Cl)cc2)cc1`, the GI50 in assay [1] turned out to be 10 µM; in assay [2], 25 µM.
Turning to `O=C(/C(=C\c1ccc(Br)c([N+](=O)[O-])c1)S(=O)(=O)c1ccc(Br)cc1)c1ccc(Br)cc1`, the concentration for 50% growth inhibition (GI50) in assay [1] and in assay [2] was 10 µM throughout.
`O=C(/C(=C\c1c[nH]c2ccc(Cl)cc12)SCc1ccc(F)cc1)c1ccc(Br)cc1`: the GI50 in assay [1] and in assay [2] was 1 µM in each case.
In the case of `COc1cc(OC)c(C=C(SCc2ccccc2Cl)C(=O)c2ccc(Cl)cc2)c(OC)c1`, the figures for the GI50 in assay [1] and in assay [2] were 10 µM and 25 µM, respectively.
Taken in the same sequence, the figures for `COc1ccc(/C=C(/Sc2ccc(C)cc2)C(=O)c2ccc(Cl)cc2)cc1O` were 1 µM and 1 µM.
On the same counts, the results for `COc1ccc(S/C(=C/c2ccc(Cl)cc2Cl)C(=O)c2ccc(Br)cc2)cc1` are 1 µM and 1 µM.
With `Cc1ccc(CS/C(=C/c2ccc(O)cc2)C(=O)c2ccc(Cl)cc2)cc1`, the results for the GI50 in assay [1] and in assay [2] were 1 µM and 10 µM, respectively.
For the compound `O=C(/C(=C\c1ccc(O)c([N+](=O)[O-])c1)Sc1ccccc1Br)c1ccc(Br)cc1`, the GI50 in assay [1] and in assay [2] was 10 µM in each case.
For `CCOc1ccc(/C=C(\C(=O)c2ccc(Cl)cc2)S(=O)(=O)Cc2ccccc2Cl)cc1OC`, the GI50 in assay [1] turned out to be 1 µM; in assay [2] it was 10 µM.
As to `Cc1ccc(S(=O)(=O)/C(=C/c2cccs2)C(=O)c2ccc(Cl)cc2)cc1`, the GI50 in assay [1] was found to be 50 µM; in assay [2], 25 µM.
Take `Cc1ccc(S(=O)(=O)/C(=C/c2ccccc2OCc2ccccc2)C(=O)c2ccc(Br)cc2)cc1`: the GI50 in assay [1] and in assay [2] was 1 µM in each case.
Regarding `O=C(C(=Cc1ccc(Br)cc1)SCc1ccccc1Cl)c1ccc(Cl)cc1`, the GI50 in assay [1] worked out at 1 µM; in assay [2], 10 µM.
On the same counts, the results for `Cc1ccc(S(=O)(=O)/C(=C/c2ccc(N(C)C)cc2)C(=O)c2ccc(Br)cc2)cc1` are over 100 µM and 50 µM.
On the same counts, the results for `O=C(/C(=C\c1c(O)cc(O)cc1O)Sc1ccccc1Br)c1ccc(Cl)cc1` are over 100 µM and over 100 µM.
On the same counts, the results for `COc1ccc(C(=O)/C(=C\c2ccc(Cl)cc2)Sc2ccc(F)cc2)cc1` are over 100 µM and over 100 µM.
On to `COc1ccccc1/C=C(\C(=O)c1ccc(Cl)cc1)S(=O)(=O)c1ccc(Br)cc1`, for which the GI50 in assay [1] and in assay [2] was 10 µM throughout.
With `COc1ccc2[nH]cc(/C=C(/Sc3ccc(Br)cc3)C(=O)c3ccc(Br)cc3)c2c1`, the GI50 in assay [1] and in assay [2] was 10 µM throughout.
Consider `Nc1c(Br)cc(Br)cc1/C=C(\C(=O)c1ccc(Br)cc1)S(=O)(=O)c1ccc(Br)cc1`, for which the GI50 in assay [1] and in assay [2] was 25 µM in each case.
For the compound `O=C(/C(=C\c1c(O)cc(O)cc1O)Sc1ccccc1Br)c1ccc(Br)cc1`, the GI50 in assay [1] and in assay [2] was over 100 µM in each case.
Regarding `COc1cc(OC)c(/C=C(\C(=O)c2ccc([N+](=O)[O-])cc2)S(=O)(=O)Cc2ccc(Cl)cc2)c(OC)c1`, the GI50 in assay [1] and in assay [2] was 10 µM in each case.
`Cc1ccc(S/C(=C/c2c[nH]c3ccccc23)C(=O)c2ccc(Br)cc2)cc1`: the GI50 in assay [1] and in assay [2] was 10 µM in each case.
On to `O=C(/C(=C\c1ccccc1F)S(=O)(=O)c1ccc(Br)cc1)c1ccc(Cl)cc1`, for which the GI50 in assay [1] and in assay [2] was 25 µM each time.
For the compound `COc1ccc(/C=C(\C(=O)c2ccc(Cl)cc2)S(=O)(=O)Cc2ccccc2Cl)cc1`, the GI50 in assay [1] was 25 µM; in assay [2], 50 µM.
On the same counts, the results for `COc1ccc(/C=C(\C(=O)c2ccc(Br)cc2)S(=O)(=O)c2ccc(C)cc2)cc1` are 1 µM and 1 µM.
Taken in the same sequence, the figures for `Cc1ccc(CS(=O)(=O)/C(=C/c2c[nH]c3ccccc23)C(=O)c2ccc(Cl)cc2)cc1` were over 100 µM and 25 µM.
For the compound `O=C(/C(=C\c1ccc(F)cc1)S(=O)(=O)c1ccc(Br)cc1)c1ccc(Br)cc1`, the GI50 in assay [1] amounted to 10 µM; in assay [2], 4 µM.
Taken in the same sequence, the figures for `Cc1ccc(S/C(=C/c2sccc2C)C(=O)c2ccc(Cl)cc2)cc1` were 50 µM and 50 µM.
As to `COc1ccccc1/C=C(\C(=O)c1ccc(Cl)cc1)S(=O)(=O)c1ccc(C)cc1`, the GI50 in assay [1] and in assay [2] was 1 µM in each case.
In the case of `O=C(/C(=C\c1ccc(Br)c(O)c1)Sc1ccc(Br)cc1)c1ccc(Br)cc1`, the GI50 in assay [1] and in assay [2] was 1 µM throughout.
With `O=C(C(=Cc1ccc(Br)cc1)S(=O)(=O)Cc1ccccc1Cl)c1ccc(Cl)cc1`, the GI50 in assay [1] and in assay [2] was 1 µM throughout.
With `O=C(/C(=C\c1cc(I)c(O)c(I)c1)SCc1ccc(Br)cc1)c1ccc(Br)cc1`, the GI50 in assay [1] and in assay [2] was 1 µM each time.
With `Cc1ccc(C)c(/C=C(\C(=O)c2ccc(Cl)cc2)S(=O)(=O)Cc2ccc(Cl)cc2)c1`, the GI50 in assay [1] and in assay [2] was 10 µM in each case.
Regarding `O=C(/C(=C\c1ccc(Cl)cc1Cl)S(=O)(=O)c1ccc(Br)cc1)c1ccc(Cl)cc1`, the GI50 came out at 25 µM in assay [1] and 50 µM in assay [2].
As for `Cc1ccc(S(=O)(=O)/C(=C/c2c(O)cc(O)cc2O)C(=O)c2ccc(Cl)cc2)cc1`, the GI50 in assay [1] and in assay [2] was over 100 µM throughout.
For the compound `O=C(/C(=C\c1ccc(Cl)cc1Cl)Sc1ccc(Br)cc1)c1ccc(Br)cc1`, the GI50 in assay [1] and in assay [2] was 1 µM in each case.
In the case of `O=C(/C(=C\c1ccc([N+](=O)[O-])c(O)c1)Sc1c(F)c(F)c(F)c(F)c1F)c1ccc(Br)cc1`, the GI50 in assay [1] worked out at 1 µM; in assay [2] it was 10 µM.
Taken in the same sequence, the figures for `O=C(/C(=C\c1c(O)cc(O)cc1O)SCc1ccc(Cl)c(Cl)c1)c1ccc(Cl)cc1` were 25 µM and 25 µM.
Consider `CN(C)c1ccc(/C=C(/SCc2ccc(Cl)c(Cl)c2)C(=O)c2ccc(Cl)cc2)cc1`, for which the GI50 in assay [1] and in assay [2] was 50 µM throughout.
Consider `O=C(/C(=C\c1ccccc1OCc1ccccc1)S(=O)(=O)c1ccc(F)cc1)c1ccc(Cl)cc1`, for which the GI50 in assay [1] and in assay [2] was 1 µM throughout.
Take `O=C(/C(=C\c1ccc(F)cc1F)S(=O)(=O)c1ccc(Br)cc1)c1ccc(Br)cc1`: the GI50 stood at 1 µM in assay [1] and 7.5 µM in assay [2].
Regarding `Cc1ccc(S/C(=C/c2c[nH]c3ccc(Cl)cc23)C(=O)c2ccc(Br)cc2)cc1`, the GI50 in assay [1] and in assay [2] was 1 µM in each case.
Turning to `O=C(/C(=C\c1c[nH]c2ccc(Br)cc12)SCc1ccc(F)cc1)c1ccc(Cl)cc1`, the values for the GI50 in assay [1] and in assay [2] were 1 µM and 50 µM, respectively.
On the same counts, the results for `COc1cc(OC)c(/C=C(/SCc2ccc(F)cc2)C(=O)c2ccc(Br)cc2)c(OC)c1` are 1 µM and 1 µM.
`COc1ccccc1/C=C(/SCc1ccccc1F)C(=O)c1ccc(Cl)cc1`: the GI50 in assay [1] stood at 1 µM; in assay [2], 10 µM.
`CCOc1ccc(/C=C(/Sc2ccc(C)cc2)C(=O)c2ccc(Br)cc2)cc1OC`: the results for the GI50 in assay [1] and in assay [2] were 1 µM and 50 µM, respectively.
On the same counts, the results for `O=C(/C(=C\c1cc(Cl)cc(Cl)c1Cl)Sc1ccccc1Br)c1ccc(Cl)cc1` are 50 µM and 25 µM.
Taken in the same sequence, the figures for `O=C(C(=Cc1ccc(I)cc1)S(=O)(=O)Cc1ccc(I)cc1)c1ccc(I)cc1` were over 50 µM and 50 µM.
With `O=C(/C(=C\c1ccc(Cl)cc1)S(=O)(=O)c1ccc(Cl)cc1)c1ccc(Cl)cc1`, the GI50 in assay [1] came to 10 µM; in assay [2] it was 25 µM.
Take `O=C(/C(=C\c1ccccc1OCc1ccccc1)S(=O)(=O)c1ccc(Br)cc1)c1ccc(Cl)cc1`: the GI50 in assay [1] and in assay [2] was 1 µM throughout.
`COc1ccc(S(=O)(=O)/C(=C/c2ccc(Br)cc2)C(=O)c2ccc(Br)cc2)cc1`: the GI50 in assay [1] and in assay [2] was 6 µM throughout.
Take `O=C(/C(=C\c1ccc(Cl)cc1Cl)S(=O)(=O)c1ccc(Br)cc1)c1ccc(Br)cc1`: the figures for the GI50 in assay [1] and in assay [2] were 1 µM and 10 µM, respectively.
For the compound `COc1cc(/C=C(/Sc2ccc(Br)cc2)C(=O)c2ccc(Br)cc2)ccc1F`, the figures for the GI50 in assay [1] and in assay [2] were 1 µM and 10 µM, respectively.
Taken in the same sequence, the figures for `O=C(/C(=C\OCc1ccccc1)S(=O)(=O)c1ccccc1Cl)c1ccc(Cl)cc1` were 1 µM and 1 µM.
Taken in the same sequence, the figures for `Cc1ccc(CS(=O)(=O)/C(=C/c2cc(C)ccc2C)C(=O)c2ccc(Cl)cc2)cc1` were 1 µM and 1 µM.

As a reminder, the GI50 is the concentration that inhibits growth by half. Lower therefore signals more potent growth inhibition.
